Measured values: ChEMBL document CHEMBL3774372, “Design, physico-chemical properties and biological evaluation of some new N-[(phenoxy)alkyl]- and N-{2-[2-(phenoxy)ethoxy]ethyl}aminoalkanols as anticonvulsant agents” (Bioorg Med Chem, 2016)
Calls of active or inactive are those of the source.

Legend:
Mus musculus [1] = assay: Anticonvulsant activity in ip dosed mouse assessed as protection against maximal electric shock-induced seizures; assay type: functional, organism-based
Outline: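 Compound suspended in 0.5% methylcellulose and given ip to mice; screening doses 30, 100 and 300 mg/kg, read at 0.25–4 h. Protection was defined as abolition of hindlimb tonic extension.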

Mus musculus [2] = assay: Anticonvulsant activity in mouse assessed as protection against 6 Hz psychomotor seizure at 100 mg/kg, ip after 1 hr; assay type: functional, organism-based
Outline: (§1)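 Suspension in 0.5% methylcellulose given ip to mice; corneal stimulation with 0.2 ms monopolar rectangular pulses at 6 Hz for 3 s from a constant current device, mice restrained then released to observation cage. Protected if normal exploratory behaviour resumed within 10 s of stimulation. Scored as protected/tested, 4 mice per group.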

Mus musculus [3] = assay: Anticonvulsant activity in mouse assessed as protection against 6 Hz psychomotor seizure at 100 mg/kg, ip after 2 hrs; assay type: functional, organism-based; outline: as §1
Mus musculus [4] = assay: Anticonvulsant activity in mouse assessed as protection against 6 Hz psychomotor seizure at 100 mg/kg, ip after […]; assay type: functional, organism-based
Mus musculus [5] = assay: Anticonvulsant activity in mouse assessed as protection against 6 Hz psychomotor seizure at 100 mg/kg, ip after 4 hrs; assay type: functional, organism-based; outline: as §1
Mus musculus [6] = assay: Neurotoxicity in mouse at 100 mg/kg, ip after […] by rotarod test; assay type: toxicity, organism-based; conditions: in vivo
Mus musculus [7] = assay: Anticonvulsant activity in mouse assessed as protection against maximal electric shock-induced seizures at 30 mg/kg, ip measured after 0.5 hrs; assay type: functional, organism-based
Outline: (§2)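 Mice dosed ip with suspension in 0.5% methylcellulose; maximal electroshock applied at the listed time after dosing. Protection = abolition of hindlimb tonic extension component of seizure; reported as animals protected/animals tested.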

Mus musculus [8] = assay: Anticonvulsant activity in mouse assessed as protection against maximal electric shock-induced seizures at 30 mg/kg, ip measured after 4 hrs; assay type: functional, organism-based; outline: as §2
Mus musculus [9] = assay: Anticonvulsant activity in mouse assessed as protection against maximal electric shock-induced seizures at 100 mg/kg, ip measured after 4 hrs; assay type: functional, organism-based; outline: as §2
Mus musculus [10] = assay: Anticonvulsant activity in mouse assessed as protection against subcutaneous pentylenetetrazol-induced seizures at 30 mg/kg, ip measured after 0.5 hrs; assay type: functional, organism-based
Outline: (§3)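 Mice dosed ip as 0.5% methylcellulose suspension; pentylenetetrazole 85 mg/kg in 0.9% NaCl injected subcutaneously into posterior midline, animals watched at least 30 min. Protection = no threshold seizure (single clonic spasm episode lasting ≥5 s); scored protected/tested.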

Mus musculus [11] = assay: Anticonvulsant activity in mouse assessed as protection against subcutaneous pentylenetetrazol-induced seizures at 30 mg/kg, ip measured after 4 hrs; assay type: functional, organism-based; outline: as §3
Mus musculus [12] = assay: Anticonvulsant activity in mouse assessed as protection against subcutaneous pentylenetetrazol-induced seizures at 100 mg/kg, ip measured after 4 hrs; assay type: functional, organism-based; outline: as §3
Mus musculus [13] = assay: Neurotoxicity in mouse at 30 mg/kg, ip after 0.5 hrs by rotarod test; assay type: toxicity, organism-based; conditions: in vivo
Outline: (§4)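 Mice were dosed ip with compound suspended in 0.5% methylcellulose. Rotarod: a 1 in. knurled rod turning at 6 rpm. Neurotoxicity was scored as failure to stay on the rod for at least 1 min in each of three trials. Results are given as the number of animals affected out of the number tested.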

Mus musculus [14] = assay: Neurotoxicity in mouse at 30 mg/kg, ip after 4 hrs by rotarod test; assay type: toxicity, organism-based; conditions: in vivo; outline: as §4
Mus musculus [15] = assay: Neurotoxicity in mouse at 100 mg/kg, ip after 0.5 hrs by rotarod test; assay type: toxicity, organism-based; conditions: in vivo; outline: as §4
Mus musculus [16] = assay: Neurotoxicity in mouse at 100 mg/kg, ip after 4 hrs by rotarod test; assay type: toxicity, organism-based; conditions: in vivo; outline: as §4
Mus musculus [17] = assay: Neurotoxicity in mouse at 300 mg/kg, ip after 0.5 hrs by rotarod test; assay type: toxicity, organism-based; conditions: in vivo; outline: as §4
Mus musculus [18] = assay: Neurotoxicity in mouse at 300 mg/kg, ip after 4 hrs by rotarod test; assay type: toxicity, organism-based; conditions: in vivo; outline: as §4

| Compound | EC50 (Mus musculus [1]) [mg/kg] | Activity (Mus musculus [2]) | Activity (Mus musculus [3]) | Activity (Mus musculus [4]) | Activity (Mus musculus [5]) | Activity (Mus musculus [6]) | Activity (Mus musculus [7]) | Activity (Mus musculus [8]) | Activity (Mus musculus [9]) | Activity (Mus musculus [10]) | Activity (Mus musculus [11]) | Activity (Mus musculus [12]) | Activity (Mus musculus [13]) | Activity (Mus musculus [14]) | Activity (Mus musculus [15]) | Activity (Mus musculus [16]) | Activity (Mus musculus [17]) | Activity (Mus musculus [18]) |
| --- | --- | --- | --- | --- | --- | --- | --- | --- | --- | --- | --- | --- | --- | --- | --- | --- | --- | --- |
| Cc1cccc(C)c1OCC(C)N (stereo not drawn) [MEXILETINE] | 20 |  |  |  |  |  |  |  |  |  |  |  |  |  |  |  |  |  |
| Cc1cccc(OCCOCCNC(C)CO)c1C (stereo not drawn) |  | Active | inactive | Active | inactive | Toxic | inactive | inactive | inactive | inactive | inactive | inactive | Non-toxic | Non-toxic | Toxic | Non-toxic | Toxic | Non-toxic |
